{"source": "paper PMC3016151", "about": "(Investigational New Drugs, 2009)", "key": {"[1]": {"settings": "phase I and pharmacological study; cited from earlier work"}, "[2]": {"test_system": "adenosine triphosphate binding cassette (ABC) B1 (ABCB1) transporter", "settings": "in vitro studies; data on file at Bayer Pharmaceuticals Corporation; cited from earlier work"}, "[3]": {"test_system": "patients with advanced or metastatic solid tumors", "assay": "Telatinib-induced toxicity in phase I patients", "assay_type": "in vivo, human", "method_in_brief": "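Patients with advanced or metastatic solid tumours (ECOG ≤2) took test compound orally, od or bid, continuously (20 mg od to 1,500 mg bid). Adverse events were graded by NCI-CTC v3.0 over all treatment cycles. KDR and FLT4 SNPs were TaqMan-genotyped on a dynamic array using DNA from residual frozen blood. Toxicity was compared by two-sided chi-square (3×2 genotype; 2×2 carrier vs noncarrier).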"}, "[4]": {"assay": "Pharmacokinetics of telatinib in phase I patients", "assay_type": "in vivo, human", "settings": "for Dose normalized AUC, mean: cycle 1 day 14, 150 mg tablets"}, "[5]": {"settings": "all treatment cycles, 33 patients, all dose levels"}}}
{"smiles": "CNC(=O)c1cc(COc2nnc(Nc3ccc(Cl)cc3)c3ccoc23)ccn1", "note": "[telatinib, Telatinib]", "values": [{"measurement": "AUC(0–12) interpatient variability, % coefficient of variation", "setting": "[1]", "result": "20–150%"}, {"measurement": "Cmax interpatient variability, % coefficient of variation", "setting": "[1]", "result": "20–150%"}, {"measurement": "dose proportionality of pharmacokinetics", "setting": "[1]", "result": "dose proportional"}, {"measurement": "substrate of the ABCB1 transporter", "setting": "[2]", "result": "weak substrate"}, {"measurement": "Grade 3–4 toxicity, number of patients", "setting": "[3]; 33 patients", "result": 3, "unit": "patients"}, {"measurement": "Hypertension (most frequently observed side-effect), number of patients", "setting": "[3]; 33 patients, unrelated to dose", "result": 7, "unit": "n"}, {"measurement": "Toxicity: any toxicity grade 1–4 all cycles, No (number of patients)", "setting": "[3]; FLT4 1480A>G genotype AA", "result": 7}, {"measurement": "Toxicity: any toxicity grade 1–4 all cycles, Yes (number of patients)", "setting": "[3]; FLT4 1480A>G genotype AA", "result": 20}, {"measurement": "Toxicity: any toxicity grade 1–4 all cycles, No (number of patients)", "setting": "[3]; FLT4 1480A>G genotype AG", "result": 3}, {"measurement": "Toxicity: any toxicity grade 1–4 all cycles, Yes (number of patients)", "setting": "[3]; FLT4 1480A>G genotype AG", "result": 3}, {"measurement": "Toxicity: any toxicity grade 1–4 all cycles, No (number of patients)", "setting": "[3]; FLT4 2670C>G genotype CC", "result": 6}, {"measurement": "Toxicity: any toxicity grade 1–4 all cycles, Yes (number of patients)", "setting": "[3]; FLT4 2670C>G genotype CC", "result": 11}, {"measurement": "Toxicity: any toxicity grade 1–4 all cycles, No (number of patients)", "setting": "[3]; FLT4 2670C>G genotype CG", "result": 3}, {"measurement": "Toxicity: any toxicity grade 1–4 all cycles, Yes (number of patients)", "setting": "[3]; FLT4 2670C>G genotype CG", "result": 9}, {"measurement": "Toxicity: any toxicity grade 1–4 all cycles, No (number of patients)", "setting": "[3]; FLT4 2670C>G genotype GG", "result": 1}, {"measurement": "Toxicity: any toxicity grade 1–4 all cycles, Yes (number of patients)", "setting": "[3]; FLT4 2670C>G genotype GG", "result": 3}, {"measurement": "Toxicity: any toxicity grade 1–4 all cycles, No (number of patients)", "setting": "[3]; KDR 1192G>A genotype CC", "result": 5}, {"measurement": "Toxicity: any toxicity grade 1–4 all cycles, Yes (number of patients)", "setting": "[3]; KDR 1192G>A genotype CC", "result": 19}, {"measurement": "Toxicity: any toxicity grade 1–4 all cycles, No (number of patients)", "setting": "[3]; KDR 1192G>A genotype TC", "result": 4}, {"measurement": "Toxicity: any toxicity grade 1–4 all cycles, Yes (number of patients)", "setting": "[3]; KDR 1192G>A genotype TC", "result": 4}, {"measurement": "Toxicity: any toxicity grade 1–4 all cycles, No (number of patients)", "setting": "[3]; KDR 1192G>A genotype TT", "result": 1}, {"measurement": "Toxicity: any toxicity grade 1–4 all cycles, Yes (number of patients)", "setting": "[3]; KDR 1192G>A genotype TT", "result": 0}, {"measurement": "Toxicity: any toxicity grade 1–4 all cycles, No (number of patients)", "setting": "[3]; KDR 1719A>T genotype AA", "result": 1}, {"measurement": "Toxicity: any toxicity grade 1–4 all cycles, Yes (number of patients)", "setting": "[3]; KDR 1719A>T genotype AA", "result": 1}, {"measurement": "Toxicity: any toxicity grade 1–4 all cycles, No (number of patients)", "setting": "[3]; KDR 1719A>T genotype TA", "result": 4}, {"measurement": "Toxicity: any toxicity grade 1–4 all cycles, Yes (number of patients)", "setting": "[3]; KDR 1719A>T genotype TA", "result": 9}, {"measurement": "Toxicity: any toxicity grade 1–4 all cycles, No (number of patients)", "setting": "[3]; KDR 1719A>T genotype TT", "result": 5}, {"measurement": "Toxicity: any toxicity grade 1–4 all cycles, Yes (number of patients)", "setting": "[3]; KDR 1719A>T genotype TT", "result": 13}, {"measurement": "Toxicity: any toxicity grade 1–4 all cycles, No (number of patients)", "setting": "[3]; KDR -604T>C genotype CC", "result": 3}, {"measurement": "Toxicity: any toxicity grade 1–4 all cycles, Yes (number of patients)", "setting": "[3]; KDR -604T>C genotype CC", "result": 7}, {"measurement": "Toxicity: any toxicity grade 1–4 all cycles, No (number of patients)", "setting": "[3]; KDR -604T>C genotype CT", "result": 5}, {"measurement": "Toxicity: any toxicity grade 1–4 all cycles, Yes (number of patients)", "setting": "[3]; KDR -604T>C genotype CT", "result": 13}, {"measurement": "Toxicity: any toxicity grade 1–4 all cycles, No (number of patients)", "setting": "[3]; KDR -604T>C genotype TT", "result": 2}, {"measurement": "Toxicity: any toxicity grade 1–4 all cycles, Yes (number of patients)", "setting": "[3]; KDR -604T>C genotype TT", "result": 3}, {"measurement": "Any toxicity grade 1–4, patients", "setting": "[3]; [5]", "result": "23 (70) n (%)"}, {"measurement": "Any toxicity grade 3 or 4, patients", "setting": "[3]; [5]", "result": "3 (9) n (%)"}, {"measurement": "Hypertension grade 1–4, patients", "setting": "[3]; [5]", "result": "7 (21) n (%)"}, {"measurement": "Hypertension grade 3 or 4, patients", "setting": "[3]; [5]", "result": "2 (6) n (%)"}, {"measurement": "any grade 1–4 toxicity, number of patients", "setting": "[3]; during all treatment cycles", "result": "23 out of 33 patients"}, {"measurement": "any grade 1–4 toxicity, share of patients", "setting": "[3]; during all treatment cycles, 33 patients", "result": 70, "unit": "%"}, {"measurement": "Dose normalized AUC, mean", "setting": "[4]; ABCB1 1236C>T genotype CC, n=9", "result": 7.84}, {"measurement": "Dose normalized AUC, mean", "setting": "[4]; ABCB1 1236C>T genotype CT, n=15", "result": 11.60}, {"measurement": "Dose normalized AUC, mean", "setting": "[4]; ABCB1 1236C>T genotype TT, n=5", "result": 4.82}, {"measurement": "Dose normalized AUC, mean", "setting": "[4]; ABCB1 2677G>A/T genotype GG, n=9", "result": 7.84}, {"measurement": "Dose normalized AUC, mean", "setting": "[4]; ABCB1 2677G>A/T genotype TG, n=15", "result": 11.60}, {"measurement": "Dose normalized AUC, mean", "setting": "[4]; ABCB1 2677G>A/T genotype TT, n=5", "result": 4.82}, {"measurement": "Dose normalized AUC, mean", "setting": "[4]; ABCB1 3435C>T genotype CC, n=7", "result": 7.30}, {"measurement": "Dose normalized AUC, mean", "setting": "[4]; ABCB1 3435C>T genotype CT, n=16", "result": 11.10}, {"measurement": "Dose normalized AUC, mean", "setting": "[4]; ABCB1 3435C>T genotype TT, n=6", "result": 6.65}, {"measurement": "Dose normalized AUC, mean", "setting": "[4]; ABCB1 -129T>C genotype CC, n=1", "result": 11.79}, {"measurement": "Dose normalized AUC, mean", "setting": "[4]; ABCB1 -129T>C genotype TC, n=2", "result": 15.65}, {"measurement": "Dose normalized AUC, mean", "setting": "[4]; ABCB1 -129T>C genotype TT, n=26", "result": 8.67}, {"measurement": "Dose normalized AUC, mean", "setting": "[4]; ABCC1 825T>C genotype TC, n=11", "result": 10.90}, {"measurement": "Dose normalized AUC, mean", "setting": "[4]; ABCC1 825T>C genotype TT, n=18", "result": 8.26}, {"measurement": "Dose normalized AUC, mean", "setting": "[4]; ABCC1 1062T>C genotype CC, n=2", "result": 13.45}, {"measurement": "Dose normalized AUC, mean", "setting": "[4]; ABCC1 1062T>C genotype TC, n=10", "result": 9.95}, {"measurement": "Dose normalized AUC, mean", "setting": "[4]; ABCC1 1062T>C genotype TT, n=17", "result": 8.36}, {"measurement": "Dose normalized AUC, mean", "setting": "[4]; ABCC1 2012G>T genotype GG, n=24", "result": 8.80}, {"measurement": "Dose normalized AUC, mean", "setting": "[4]; ABCC1 2012G>T genotype GT, n=4", "result": 13.46}, {"measurement": "Dose normalized AUC, mean", "setting": "[4]; ABCC1 2012G>T genotype TT, n=1", "result": 3.63}, {"measurement": "Dose normalized AUC, mean", "setting": "[4]; ABCC1 rs129081 genotype CC, n=5", "result": 10.22}, {"measurement": "Dose normalized AUC, mean", "setting": "[4]; ABCC1 rs129081 genotype GC, n=15", "result": 10.44}, {"measurement": "Dose normalized AUC, mean", "setting": "[4]; ABCC1 rs129081 genotype GG, n=9", "result": 6.77}, {"measurement": "Dose normalized AUC, mean", "setting": "[4]; ABCG2 346G>A genotype AG, n=4", "result": 6.00}, {"measurement": "Dose normalized AUC, mean", "setting": "[4]; ABCG2 346G>A genotype GG, n=25", "result": 9.78}, {"measurement": "Dose normalized AUC, mean", "setting": "[4]; ABCG2 421C>A genotype CA, n=6", "result": 10.48}, {"measurement": "Dose normalized AUC, mean", "setting": "[4]; ABCG2 421C>A genotype CC, n=23", "result": 8.95}, {"measurement": "Dose normalized AUC(0–12), mean (range)", "setting": "[4]; oral, cycle 1 day 14 (steady-state), AUC(0–12)/actual dose", "result": "9.26 (0.98–34.60) µg.hr/L per mg of dose"}]}
